Source: ChEMBL document CHEMBL4673249, “Anticancer Effects of Honokiol via Mitochondrial Dysfunction Are Strongly Enhanced by the Mitochondria-Targeting Carrier Berberine” (J Med Chem, 2020)
Calls of active or inactive are those of the source. The rule behind the calls is not given here.

tested on: A549; assay: Antiproliferative activity against human A549 cells assessed as reduction in cell viability after 48 hrs by MTT assay; type: functional, cell-based; details: A549, 48 h
Summary of the method: (§1)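 Cell lines grown at 37 °C in 5% CO2: A2780, A549, HL7702 and PC3 in RPMI 1640; HT29 in McCoy's 5A; HepG2 and PANC-1 in DMEM; all media with 10% FBS and penicillin/streptomycin. Cells seeded and left overnight, then exposed to compound for 48 h. MTT (5 mg/mL solution) added for 4 h at 37 °C, formazan dissolved in DMSO, absorbance read at 570 nm. IC50 taken from viability; run in triplicate.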

SMILES	IC50
C=CCc1ccc(OCCC)c(-c2ccc(O)c(CC=C)c2)c1	14700 nM
C=CCc1ccc(OCCC)c(-c2ccc(OCCCCCc3c4[n+](cc5c(OC)c(OC)ccc35)CCc3cc5c(cc3-4)OCO5)c(CC=C)c2)c1	1250 nM
C=CCc1ccc(O)c(-c2ccc(OCCCc3c4[n+](cc5c(OC)c(OC)ccc35)CCc3cc5c(cc3-4)OCO5)c(CC=C)c2)c1	3250 nM
C=CCc1ccc(O)c(-c2ccc(O)c(CC=C)c2)c1 [HONOKIOL]	38000 nM
C=CCc1ccc(OCCCCCc2c3[n+](cc4c(OC)c(OC)ccc24)CCc2cc4c(cc2-3)OCO4)c(-c2ccc(OC)c(CC=C)c2)c1	1710 nM
C=CCc1ccc(OC)c(-c2ccc(OCCCCCc3c4[n+](cc5c(OC)c(OC)ccc35)CCc3cc5c(cc3-4)OCO5)c(CC=C)c2)c1	1330 nM
C=CCc1ccc(OCCCCCc2c3[n+](cc4c(OC)c(OC)ccc24)CCc2cc4c(cc2-3)OCO4)c(-c2ccc(O)c(CC=C)c2)c1	2900 nM
C=CCc1ccc(OC)c(-c2ccc(O)c(CC=C)c2)c1	> 30000 nM
C=CCc1ccc(OCCCCCc2c3[n+](cc4c(OC)c(OC)ccc24)CCc2cc4c(cc2-3)OCO4)c(-c2ccc(OCCC)c(CC=C)c2)c1	1660 nM

tested on: HepG2; assay: Induction of morphological changes in human HepG2 cells assessed as accumulation of cytoplasmic vacuoles at 4 uM after 24 hrs by optical microscopic method; type: functional, cell-based; details: not given
Summary of the method: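 Cells grown at 37 °C, 5% CO2 in media with 10% FBS and penicillin/streptomycin, then treated with compound. Cytoplasmic vacuoles judged by optical microscopy. Time course at 4 μM, or 10 h exposure across increasing concentrations.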

SMILES	Activity
C=CCc1ccc(OCCC)c(-c2ccc(OCCCCCc3c4[n+](cc5c(OC)c(OC)ccc35)CCc3cc5c(cc3-4)OCO5)c(CC=C)c2)c1	Active
C=CCc1ccc(O)c(-c2ccc(OCCCc3c4[n+](cc5c(OC)c(OC)ccc35)CCc3cc5c(cc3-4)OCO5)c(CC=C)c2)c1	Active
C=CCc1ccc(OCCCCCc2c3[n+](cc4c(OC)c(OC)ccc24)CCc2cc4c(cc2-3)OCO4)c(-c2ccc(OC)c(CC=C)c2)c1	Active
C=CCc1ccc(OC)c(-c2ccc(OCCCCCc3c4[n+](cc5c(OC)c(OC)ccc35)CCc3cc5c(cc3-4)OCO5)c(CC=C)c2)c1	Active
C=CCc1ccc(OCCCCCc2c3[n+](cc4c(OC)c(OC)ccc24)CCc2cc4c(cc2-3)OCO4)c(-c2ccc(O)c(CC=C)c2)c1	Active
C=CCc1ccc(OCCCCCc2c3[n+](cc4c(OC)c(OC)ccc24)CCc2cc4c(cc2-3)OCO4)c(-c2ccc(OCCC)c(CC=C)c2)c1	Active

tested on: HT-29; assay: Antiproliferative activity against human HT29 cells assessed as reduction in cell viability after 48 hrs by MTT assay; type: functional, cell-based; details: HT-29, 48 h; summary of the method: as §1

SMILES	IC50
C=CCc1ccc(OCCC)c(-c2ccc(O)c(CC=C)c2)c1	26400 nM
C=CCc1ccc(OCCC)c(-c2ccc(OCCCCCc3c4[n+](cc5c(OC)c(OC)ccc35)CCc3cc5c(cc3-4)OCO5)c(CC=C)c2)c1	1950 nM
C=CCc1ccc(O)c(-c2ccc(OCCCc3c4[n+](cc5c(OC)c(OC)ccc35)CCc3cc5c(cc3-4)OCO5)c(CC=C)c2)c1	> 5000 nM
C=CCc1ccc(O)c(-c2ccc(O)c(CC=C)c2)c1 [HONOKIOL]	31600 nM
C=CCc1ccc(OCCCCCc2c3[n+](cc4c(OC)c(OC)ccc24)CCc2cc4c(cc2-3)OCO4)c(-c2ccc(OC)c(CC=C)c2)c1	1560 nM
C=CCc1ccc(OC)c(-c2ccc(OCCCCCc3c4[n+](cc5c(OC)c(OC)ccc35)CCc3cc5c(cc3-4)OCO5)c(CC=C)c2)c1	1640 nM
C=CCc1ccc(OCCCCCc2c3[n+](cc4c(OC)c(OC)ccc24)CCc2cc4c(cc2-3)OCO4)c(-c2ccc(O)c(CC=C)c2)c1	> 5000 nM
C=CCc1ccc(OC)c(-c2ccc(O)c(CC=C)c2)c1	35400 nM
C=CCc1ccc(OCCCCCc2c3[n+](cc4c(OC)c(OC)ccc24)CCc2cc4c(cc2-3)OCO4)c(-c2ccc(OCCC)c(CC=C)c2)c1	2390 nM

tested on: PC-3; assay: Antiproliferative activity against human PC-3 cells assessed as reduction in cell viability after 48 hrs by MTT assay; type: functional, cell-based; details: PC-3, 48 h; summary of the method: as §1

SMILES	IC50
C=CCc1ccc(OCCC)c(-c2ccc(O)c(CC=C)c2)c1	17000 nM
C=CCc1ccc(OCCC)c(-c2ccc(OCCCCCc3c4[n+](cc5c(OC)c(OC)ccc35)CCc3cc5c(cc3-4)OCO5)c(CC=C)c2)c1	1220 nM
C=CCc1ccc(O)c(-c2ccc(OCCCc3c4[n+](cc5c(OC)c(OC)ccc35)CCc3cc5c(cc3-4)OCO5)c(CC=C)c2)c1	1170 nM
C=CCc1ccc(O)c(-c2ccc(O)c(CC=C)c2)c1 [HONOKIOL]	29000 nM
C=CCc1ccc(OCCCCCc2c3[n+](cc4c(OC)c(OC)ccc24)CCc2cc4c(cc2-3)OCO4)c(-c2ccc(OC)c(CC=C)c2)c1	1120 nM
C=CCc1ccc(OC)c(-c2ccc(OCCCCCc3c4[n+](cc5c(OC)c(OC)ccc35)CCc3cc5c(cc3-4)OCO5)c(CC=C)c2)c1	990 nM
C=CCc1ccc(OCCCCCc2c3[n+](cc4c(OC)c(OC)ccc24)CCc2cc4c(cc2-3)OCO4)c(-c2ccc(O)c(CC=C)c2)c1	1590 nM
C=CCc1ccc(OC)c(-c2ccc(O)c(CC=C)c2)c1	24800 nM
C=CCc1ccc(OCCCCCc2c3[n+](cc4c(OC)c(OC)ccc24)CCc2cc4c(cc2-3)OCO4)c(-c2ccc(OCCC)c(CC=C)c2)c1	1430 nM

tested on: HepG2; assay: Antiproliferative activity against human HepG2 cells assessed as reduction in cell viability after 48 hrs by MTT assay; type: functional, cell-based; details: HepG2, 48 h; summary of the method: as §1

SMILES	IC50
C=CCc1ccc(OCCC)c(-c2ccc(O)c(CC=C)c2)c1	15500 nM
C=CCc1ccc(OCCC)c(-c2ccc(OCCCCCc3c4[n+](cc5c(OC)c(OC)ccc35)CCc3cc5c(cc3-4)OCO5)c(CC=C)c2)c1	950 nM
C=CCc1ccc(O)c(-c2ccc(OCCCc3c4[n+](cc5c(OC)c(OC)ccc35)CCc3cc5c(cc3-4)OCO5)c(CC=C)c2)c1	2190 nM
C=CCc1ccc(O)c(-c2ccc(O)c(CC=C)c2)c1 [HONOKIOL]	23800 nM
C=CCc1ccc(OCCCCCc2c3[n+](cc4c(OC)c(OC)ccc24)CCc2cc4c(cc2-3)OCO4)c(-c2ccc(OC)c(CC=C)c2)c1	1040 nM
C=CCc1ccc(OC)c(-c2ccc(OCCCCCc3c4[n+](cc5c(OC)c(OC)ccc35)CCc3cc5c(cc3-4)OCO5)c(CC=C)c2)c1	1050 nM
C=CCc1ccc(OCCCCCc2c3[n+](cc4c(OC)c(OC)ccc24)CCc2cc4c(cc2-3)OCO4)c(-c2ccc(O)c(CC=C)c2)c1	2320 nM
C=CCc1ccc(OC)c(-c2ccc(O)c(CC=C)c2)c1	29600 nM
C=CCc1ccc(OCCCCCc2c3[n+](cc4c(OC)c(OC)ccc24)CCc2cc4c(cc2-3)OCO4)c(-c2ccc(OCCC)c(CC=C)c2)c1	920 nM

tested on: HepG2; assay: Induction of morphological changes in human HepG2 cells assessed as accumulation of cytoplasmic vacuoles >30 uM after 24 hrs by optical microscopic method; type: functional, cell-based; details: dose microM >30, time 24.0 hrs

SMILES	Activity
C=CCc1ccc(O)c(-c2ccc(O)c(CC=C)c2)c1 [HONOKIOL]	Active

tested on: A2780; assay: Antiproliferative activity against human A2780 cells assessed as reduction in cell viability after 48 hrs by MTT assay; type: functional, cell-based; details: A2780, 48 h; summary of the method: as §1

SMILES	IC50
C=CCc1ccc(OCCC)c(-c2ccc(O)c(CC=C)c2)c1	14700 nM
C=CCc1ccc(OCCC)c(-c2ccc(OCCCCCc3c4[n+](cc5c(OC)c(OC)ccc35)CCc3cc5c(cc3-4)OCO5)c(CC=C)c2)c1	1410 nM
C=CCc1ccc(O)c(-c2ccc(OCCCc3c4[n+](cc5c(OC)c(OC)ccc35)CCc3cc5c(cc3-4)OCO5)c(CC=C)c2)c1	1560 nM
C=CCc1ccc(O)c(-c2ccc(O)c(CC=C)c2)c1 [HONOKIOL]	31600 nM
C=CCc1ccc(OCCCCCc2c3[n+](cc4c(OC)c(OC)ccc24)CCc2cc4c(cc2-3)OCO4)c(-c2ccc(OC)c(CC=C)c2)c1	1360 nM
C=CCc1ccc(OC)c(-c2ccc(OCCCCCc3c4[n+](cc5c(OC)c(OC)ccc35)CCc3cc5c(cc3-4)OCO5)c(CC=C)c2)c1	1170 nM
C=CCc1ccc(OCCCCCc2c3[n+](cc4c(OC)c(OC)ccc24)CCc2cc4c(cc2-3)OCO4)c(-c2ccc(O)c(CC=C)c2)c1	1590 nM
C=CCc1ccc(OC)c(-c2ccc(O)c(CC=C)c2)c1	24700 nM
C=CCc1ccc(OCCCCCc2c3[n+](cc4c(OC)c(OC)ccc24)CCc2cc4c(cc2-3)OCO4)c(-c2ccc(OCCC)c(CC=C)c2)c1	1680 nM

tested on: not listed separately; assay: Drug uptake in human HepG2 cells mitochondria at 5 uM after 12 hrs by HPLC analysis; type: ADME; details: hepg2, 12 h
Summary of the method: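 HepG2 cells given 5 μM for 12 h, then homogenized in mitochondrial extraction reagent. Spun at 600 g, 4 °C, 10 min; supernatant spun again at 11000 g, 4 °C, 10 min, and the pellet taken as mitochondria. Drug content by HPLC on a C18 column with methanol–0.1% acetic acid (80:20), detection at 265 nm. Run thrice.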

SMILES	Drug uptake
C=CCc1ccc(O)c(-c2ccc(O)c(CC=C)c2)c1 [HONOKIOL]	17.8 µM

tested on: L02; assay: Antiproliferative activity against human L02 cells assessed as reduction in cell viability after 48 hrs by MTT assay; type: cell-based; details: L02, 48 h; summary of the method: as §1

SMILES	IC50
C=CCc1ccc(OCCC)c(-c2ccc(O)c(CC=C)c2)c1	22400 nM
C=CCc1ccc(OCCC)c(-c2ccc(OCCCCCc3c4[n+](cc5c(OC)c(OC)ccc35)CCc3cc5c(cc3-4)OCO5)c(CC=C)c2)c1	3050 nM
C=CCc1ccc(O)c(-c2ccc(OCCCc3c4[n+](cc5c(OC)c(OC)ccc35)CCc3cc5c(cc3-4)OCO5)c(CC=C)c2)c1	3560 nM
C=CCc1ccc(O)c(-c2ccc(O)c(CC=C)c2)c1 [HONOKIOL]	25500 nM
C=CCc1ccc(OCCCCCc2c3[n+](cc4c(OC)c(OC)ccc24)CCc2cc4c(cc2-3)OCO4)c(-c2ccc(OC)c(CC=C)c2)c1	2970 nM
C=CCc1ccc(OC)c(-c2ccc(OCCCCCc3c4[n+](cc5c(OC)c(OC)ccc35)CCc3cc5c(cc3-4)OCO5)c(CC=C)c2)c1	3430 nM
C=CCc1ccc(OCCCCCc2c3[n+](cc4c(OC)c(OC)ccc24)CCc2cc4c(cc2-3)OCO4)c(-c2ccc(O)c(CC=C)c2)c1	3040 nM
C=CCc1ccc(OC)c(-c2ccc(O)c(CC=C)c2)c1	35300 nM
C=CCc1ccc(OCCCCCc2c3[n+](cc4c(OC)c(OC)ccc24)CCc2cc4c(cc2-3)OCO4)c(-c2ccc(OCCC)c(CC=C)c2)c1	3620 nM

tested on: PANC-1; assay: Antiproliferative activity against human PANC1 cells assessed as reduction in cell viability after 48 hrs by MTT assay; type: functional, cell-based; details: PANC-1, 48 h; summary of the method: as §1

SMILES	IC50
C=CCc1ccc(OCCC)c(-c2ccc(O)c(CC=C)c2)c1	15900 nM
C=CCc1ccc(OCCC)c(-c2ccc(OCCCCCc3c4[n+](cc5c(OC)c(OC)ccc35)CCc3cc5c(cc3-4)OCO5)c(CC=C)c2)c1	1690 nM
C=CCc1ccc(O)c(-c2ccc(OCCCc3c4[n+](cc5c(OC)c(OC)ccc35)CCc3cc5c(cc3-4)OCO5)c(CC=C)c2)c1	6020 nM
C=CCc1ccc(O)c(-c2ccc(O)c(CC=C)c2)c1 [HONOKIOL]	31200 nM
C=CCc1ccc(OCCCCCc2c3[n+](cc4c(OC)c(OC)ccc24)CCc2cc4c(cc2-3)OCO4)c(-c2ccc(OC)c(CC=C)c2)c1	2960 nM
C=CCc1ccc(OC)c(-c2ccc(OCCCCCc3c4[n+](cc5c(OC)c(OC)ccc35)CCc3cc5c(cc3-4)OCO5)c(CC=C)c2)c1	1730 nM
C=CCc1ccc(OCCCCCc2c3[n+](cc4c(OC)c(OC)ccc24)CCc2cc4c(cc2-3)OCO4)c(-c2ccc(O)c(CC=C)c2)c1	3240 nM
C=CCc1ccc(OC)c(-c2ccc(O)c(CC=C)c2)c1	16400 nM
C=CCc1ccc(OCCCCCc2c3[n+](cc4c(OC)c(OC)ccc24)CCc2cc4c(cc2-3)OCO4)c(-c2ccc(OCCC)c(CC=C)c2)c1	2560 nM
